Experimental findings from ChEMBL document CHEMBL3600374, “Dual inhibitors of the dengue and West Nile virus NS2B-NS3 proteases: Synthesis, biological evaluation and docking studies of novel peptide-hybrids” (Bioorg Med Chem, 2015) are described below.

The source made the active and inactive calls. The calls are words filed in the database; no cut-off is given here.

By inhibition is commonly meant the relative decrease from the control value, in per cent. For orientation: IC50 means the concentration that inhibits the measured activity by half. Read a high IC50 as a need for much substance.

For assay [1], the system named is dengue virus type 2. Briefly: Inhibition of DENV serotype 2 NS2B-NS3 protease expressed in Escherichia coli BL21 lambda (DE3) cells using Abz-Nle-Lys-Arg-Arg-Ser-3-(NO2)Tyr as substrate at 50 uM preincubated for 15 mins followed by substrate addition measured for 15 mins by FRET assay relative to control.
Assay [2] is described as follows: Inhibition of DENV serotype 2 NS2B-NS3 protease expressed in Escherichia coli BL21 lambda (DE3) cells using Abz-Nle-Lys-Arg-Arg-Ser-3-(NO2)Tyr as substrate preincubated for 15 mins followed by substrate addition measured for 15 mins by FRET assay. Details: species or system dengue virus type 2. The essentials: (§1)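 IC50 by FRET assay at substrate 50 μM; DENV protease at 100 nM, WNV protease at 150 nM. Measured in triplicate.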

Assay [3] deals with Genome polyprotein (West Nile virus) (UniProt P06935). Briefly: Inhibition of WNV NS2B-NS3 protease expressed in Escherichia coli BL21 lambda (DE3) cells using Abz-Gly-Leu-Lys-Arg-Gly-Gly-3-(NO2)Tyr as substrate at 50 uM preincubated for 15 mins followed by substrate addition measured for 15 mins by FRET assay relative to control.
Another assay has as its target Genome polyprotein (West Nile virus, UniProt P06935). Briefly: Inhibition of WNV NS2B-NS3 protease expressed in Escherichia coli BL21 lambda (DE3) cells using Abz-Gly-Leu-Lys-Arg-Gly-Gly-3-(NO2)Tyr as substrate preincubated for 15 mins followed by substrate addition measured for 15 mins by FRET assay. The essentials: as §1
Assay [4] has as its target Prothrombin (Homo sapiens) (UniProt P00734). Briefly: Inhibition of thrombin (unknown origin) using Boc-Val-Pro-Arg-AMC as substrate at 25 uM preincubated for 15 mins followed by substrate addition measured for 10 mins by FRET assay relative to control.
Assay [5] relates to dengue virus type 2. Briefly: Inhibition of DENV serotype 2 NS2B-NS3 protease expressed in Escherichia coli BL21 lambda (DE3) cells by HPLC-based assay.

Genome polyprotein (West Nile virus), sequence (P06935 whole entry): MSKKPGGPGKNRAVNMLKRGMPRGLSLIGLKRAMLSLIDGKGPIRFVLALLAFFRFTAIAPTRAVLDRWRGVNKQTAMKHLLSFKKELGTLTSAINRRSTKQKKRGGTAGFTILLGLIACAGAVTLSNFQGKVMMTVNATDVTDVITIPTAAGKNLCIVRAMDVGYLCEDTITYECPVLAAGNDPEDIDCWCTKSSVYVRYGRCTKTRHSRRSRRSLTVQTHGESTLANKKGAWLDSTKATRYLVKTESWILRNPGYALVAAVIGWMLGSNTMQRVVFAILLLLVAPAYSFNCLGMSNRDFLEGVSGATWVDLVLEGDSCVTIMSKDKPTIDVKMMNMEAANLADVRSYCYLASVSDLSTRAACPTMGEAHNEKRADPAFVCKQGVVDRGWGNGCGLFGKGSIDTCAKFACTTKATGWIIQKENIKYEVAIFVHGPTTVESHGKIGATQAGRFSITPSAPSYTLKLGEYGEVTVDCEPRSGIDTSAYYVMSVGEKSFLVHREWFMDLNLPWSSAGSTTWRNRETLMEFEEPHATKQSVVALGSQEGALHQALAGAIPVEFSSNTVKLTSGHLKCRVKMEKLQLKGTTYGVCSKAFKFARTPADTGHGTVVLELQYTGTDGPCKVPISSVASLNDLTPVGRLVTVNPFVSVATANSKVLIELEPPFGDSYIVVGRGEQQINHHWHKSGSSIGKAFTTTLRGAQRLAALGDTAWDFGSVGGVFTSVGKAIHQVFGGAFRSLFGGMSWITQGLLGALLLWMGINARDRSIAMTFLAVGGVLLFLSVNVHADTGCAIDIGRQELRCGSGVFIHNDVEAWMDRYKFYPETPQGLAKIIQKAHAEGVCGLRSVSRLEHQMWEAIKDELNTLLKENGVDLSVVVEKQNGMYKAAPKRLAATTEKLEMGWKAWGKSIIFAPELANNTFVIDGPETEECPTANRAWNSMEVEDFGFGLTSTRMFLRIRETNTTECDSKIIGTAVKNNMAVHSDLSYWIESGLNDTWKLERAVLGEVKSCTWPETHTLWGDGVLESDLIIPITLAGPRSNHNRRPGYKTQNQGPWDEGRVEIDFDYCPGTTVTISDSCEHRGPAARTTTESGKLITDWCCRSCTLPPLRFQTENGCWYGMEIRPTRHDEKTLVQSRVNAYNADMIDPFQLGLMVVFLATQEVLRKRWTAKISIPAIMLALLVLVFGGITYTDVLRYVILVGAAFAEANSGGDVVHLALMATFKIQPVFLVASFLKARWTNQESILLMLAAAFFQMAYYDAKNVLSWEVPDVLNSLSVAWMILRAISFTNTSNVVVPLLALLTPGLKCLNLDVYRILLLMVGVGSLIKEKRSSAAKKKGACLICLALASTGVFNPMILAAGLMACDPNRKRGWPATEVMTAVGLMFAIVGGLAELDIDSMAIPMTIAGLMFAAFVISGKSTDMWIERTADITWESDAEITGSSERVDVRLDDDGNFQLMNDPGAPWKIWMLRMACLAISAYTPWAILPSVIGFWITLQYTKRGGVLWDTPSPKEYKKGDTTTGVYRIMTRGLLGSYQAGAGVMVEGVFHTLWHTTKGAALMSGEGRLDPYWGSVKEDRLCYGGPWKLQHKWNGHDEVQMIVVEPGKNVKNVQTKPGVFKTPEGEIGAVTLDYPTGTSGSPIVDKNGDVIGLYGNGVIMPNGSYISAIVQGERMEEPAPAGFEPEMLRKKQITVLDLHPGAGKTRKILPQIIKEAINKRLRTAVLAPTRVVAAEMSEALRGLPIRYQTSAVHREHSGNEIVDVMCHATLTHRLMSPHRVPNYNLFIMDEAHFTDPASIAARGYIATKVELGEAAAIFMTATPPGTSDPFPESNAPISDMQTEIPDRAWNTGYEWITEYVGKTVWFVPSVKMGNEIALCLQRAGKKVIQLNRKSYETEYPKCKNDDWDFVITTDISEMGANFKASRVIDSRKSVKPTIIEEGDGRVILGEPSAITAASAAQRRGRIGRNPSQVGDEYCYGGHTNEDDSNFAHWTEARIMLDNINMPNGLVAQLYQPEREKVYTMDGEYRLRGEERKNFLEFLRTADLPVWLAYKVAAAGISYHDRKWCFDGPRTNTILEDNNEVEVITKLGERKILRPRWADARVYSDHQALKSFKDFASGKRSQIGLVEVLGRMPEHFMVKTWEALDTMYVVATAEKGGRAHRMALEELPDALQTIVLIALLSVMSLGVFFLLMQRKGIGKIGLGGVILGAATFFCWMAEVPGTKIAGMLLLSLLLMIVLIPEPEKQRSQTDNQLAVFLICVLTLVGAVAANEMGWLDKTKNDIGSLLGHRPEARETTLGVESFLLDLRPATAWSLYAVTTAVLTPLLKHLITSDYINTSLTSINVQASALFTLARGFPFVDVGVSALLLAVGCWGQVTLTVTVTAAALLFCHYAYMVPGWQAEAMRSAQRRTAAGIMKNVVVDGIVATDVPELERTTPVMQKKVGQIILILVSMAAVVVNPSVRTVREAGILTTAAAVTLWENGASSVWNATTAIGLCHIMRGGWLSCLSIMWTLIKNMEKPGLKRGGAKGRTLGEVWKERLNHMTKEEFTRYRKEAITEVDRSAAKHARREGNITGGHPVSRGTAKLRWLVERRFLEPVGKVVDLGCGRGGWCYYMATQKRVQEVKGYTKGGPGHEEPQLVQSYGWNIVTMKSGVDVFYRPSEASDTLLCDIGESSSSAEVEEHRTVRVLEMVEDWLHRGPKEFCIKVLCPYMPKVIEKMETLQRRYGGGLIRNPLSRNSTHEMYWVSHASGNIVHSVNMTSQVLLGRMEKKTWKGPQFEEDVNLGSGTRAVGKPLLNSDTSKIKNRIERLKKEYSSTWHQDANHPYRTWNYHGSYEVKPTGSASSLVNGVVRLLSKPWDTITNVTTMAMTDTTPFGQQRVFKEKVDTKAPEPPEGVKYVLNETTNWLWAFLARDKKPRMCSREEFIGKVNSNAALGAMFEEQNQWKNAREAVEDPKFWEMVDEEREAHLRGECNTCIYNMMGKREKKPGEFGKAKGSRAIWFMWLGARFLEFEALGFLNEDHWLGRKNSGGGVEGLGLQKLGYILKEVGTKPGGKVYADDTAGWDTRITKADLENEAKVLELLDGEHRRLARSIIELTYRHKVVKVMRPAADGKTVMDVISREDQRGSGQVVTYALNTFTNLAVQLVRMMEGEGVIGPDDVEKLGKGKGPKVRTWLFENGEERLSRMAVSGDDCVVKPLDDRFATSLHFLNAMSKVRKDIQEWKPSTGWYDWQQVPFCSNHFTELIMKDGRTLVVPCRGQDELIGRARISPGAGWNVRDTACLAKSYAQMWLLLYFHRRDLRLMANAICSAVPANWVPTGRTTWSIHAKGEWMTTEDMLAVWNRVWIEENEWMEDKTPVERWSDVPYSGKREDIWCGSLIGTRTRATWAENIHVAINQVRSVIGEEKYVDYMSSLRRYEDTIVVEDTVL
Genome polyprotein, sequence (P06935 1371-1501 limits assumed): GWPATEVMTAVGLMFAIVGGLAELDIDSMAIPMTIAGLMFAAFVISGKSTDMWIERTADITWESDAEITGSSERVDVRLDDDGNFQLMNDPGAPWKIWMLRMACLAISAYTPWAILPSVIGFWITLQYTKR
Genome polyprotein, sequence (P06935 1502-2120 limits assumed): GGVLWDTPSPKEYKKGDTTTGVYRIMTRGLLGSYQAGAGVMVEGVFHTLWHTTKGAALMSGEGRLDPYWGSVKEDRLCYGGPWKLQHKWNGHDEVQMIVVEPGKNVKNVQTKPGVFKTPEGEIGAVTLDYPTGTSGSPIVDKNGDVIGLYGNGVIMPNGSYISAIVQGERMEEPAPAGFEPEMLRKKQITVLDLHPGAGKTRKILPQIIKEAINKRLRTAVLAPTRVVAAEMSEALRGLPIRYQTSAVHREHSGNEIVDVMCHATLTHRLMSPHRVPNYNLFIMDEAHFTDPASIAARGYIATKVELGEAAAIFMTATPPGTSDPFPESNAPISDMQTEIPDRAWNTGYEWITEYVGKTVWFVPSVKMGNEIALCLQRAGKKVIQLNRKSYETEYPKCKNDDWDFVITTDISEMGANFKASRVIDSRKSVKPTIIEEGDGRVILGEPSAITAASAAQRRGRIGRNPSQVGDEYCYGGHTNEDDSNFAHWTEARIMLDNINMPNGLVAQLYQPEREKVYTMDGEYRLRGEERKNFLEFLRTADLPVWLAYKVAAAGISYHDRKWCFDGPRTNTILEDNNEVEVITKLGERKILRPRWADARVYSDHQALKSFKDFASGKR

Consider `C#CCCCN1C(=O)S/C(=C\c2ccc(C(=O)N[C@@H](CCCNC(=N)N)C(=O)N[C@@H](CCCCN)C(=O)N[C@H](C(N)=O)c3ccccc3)cc2)C1=O`, for which the values for the inhibition (in the assay on dengue virus type 2 [1]; in assay [3]; in assay [4]) were 103%, 105% and 10.4%, respectively. For the same compound, the IC50 worked out at 850 nM in assay [2] and 2750 nM against Genome polyprotein.
On the same counts, the results for `N=C(N)NCCC[C@H](NC(=O)c1ccc(/C=C2\SC(=O)N(CCC3CCCCC3)C2=O)cc1)C(=O)N[C@@H](CCCCN)C(=O)N[C@H](C(N)=O)c1ccccc1` are 99.9%, 101%, 7.3%, 1920 nM and 1130 nM.
In the same order, the values of `N=C(N)NCCC[C@H](NC(=O)c1ccc(/C=C2\SC(=O)N(CC3CCCC3)C2=O)cc1)C(=O)N[C@@H](CCCCN)C(=O)N[C@H](C(N)=O)c1ccccc1` are 100%, 98.8%, 10.1%, 850 nM and 1010 nM.
In the same order, the values of `C#CCN1C(=O)S/C(=C\c2ccc(C(=O)N[C@@H](CCCNC(=N)N)C(=O)N[C@@H](CCCCN)C(=O)N[C@H](C(N)=O)c3ccccc3)cc2)C1=O` are 99.2%, 93.1%, 10.9%, 990 nM and 2360 nM.
For `CCC(CC)CN1C(=O)S/C(=C\c2ccc(C(=O)N[C@@H](CCCNC(=N)N)C(=O)N[C@@H](CCCCN)C(=O)N[C@H](C(N)=O)c3ccccc3)cc2)C1=O`, the figures for the inhibition (with dengue virus type 2 [1]; in assay [3]; in assay [4]) were 100%, 99.2% and 8.7%, respectively. Besides, the figures for the IC50 (in assay [2]; against Genome polyprotein) were 650 nM and 1350 nM, respectively.
In the same order, the values of `CC(C)CN1C(=O)S/C(=C\c2ccc(C(=O)N[C@@H](CCCNC(=N)N)C(=O)N[C@@H](CCCCN)C(=O)N[C@H](C(N)=O)c3ccccc3)cc2)C1=O` are 99.6%, 90.7%, “inactive”, 1010 nM and 6240 nM.
`N=C(N)NCCC[C@H](NC(=O)c1ccc(/C=C2\SC(=O)N(CC3CCC3)C2=O)cc1)C(=O)N[C@@H](CCCCN)C(=O)N[C@H](C(N)=O)c1ccccc1`: the inhibition in the assay on dengue virus type 2 [1] came to 99.7%; in assay [3] it was 95.9%; in assay [4], 8%. The IC50 in assay [2] was 780 nM; on Genome polyprotein, 1390 nM.
In the same order, the values of `CC(C)CCN1C(=O)S/C(=C\c2ccc(C(=O)N[C@@H](CCCNC(=N)N)C(=O)N[C@@H](CCCCN)C(=O)N[C@H](C(N)=O)c3ccccc3)cc2)C1=O` are 100%, 95.4%, 7.3%, 900 nM and 1760 nM.
Regarding `O=C(O)c1ccc(/C=C2\SC(=O)N(CC34CC5CC(CC(C5)C3)C4)C2=O)cc1`, the inhibition result (in the assay with dengue virus type 2 [1]; in assay [3]; in the assay with dengue virus type 2 [5]) was “inactive” throughout.
On to `CC(C)(C)CN1C(=O)S/C(=C\c2ccc(C(=O)O)cc2)C1=O`, for which the inhibition worked out at 13.1% with dengue virus type 2 [1] and 41.1% in assay [3]. Further, the inhibition result with dengue virus type 2 [5] was “inactive”.
Regarding `N=C(N)NCCC[C@H](NC(=O)c1ccc(/C=C2\SC(=O)N(C3CCCCC3)C2=O)cc1)C(=O)N[C@@H](CCCCN)C(=O)N[C@H](C(N)=O)c1ccccc1`, the values for the inhibition (with dengue virus type 2 [1]; in assay [3]; in assay [4]) were 101%, 98% and 9.5%, respectively. For the same compound, the results for the IC50 (in assay [2]; against Genome polyprotein) were 790 nM and 1710 nM, respectively.
Regarding `O=C(O)c1ccc(/C=C2\SC(=O)N(CC3CCCC3)C2=O)cc1`, the inhibition is 15.9% in the assay on dengue virus type 2 [1] and 32.4% in assay [3]. The inhibition entry in the assay on dengue virus type 2 [5] is “inactive”.
For the compound `CC(C)(C)CN1C(=O)S/C(=C\c2ccc(C(=O)N[C@@H](CCCNC(=N)N)C(=O)N[C@@H](CCCCN)C(=O)N[C@H](C(N)=O)c3ccccc3)cc2)C1=O`, the inhibition worked out at 101% in the assay on dengue virus type 2 [1], 93.5% in assay [3] and 9.7% in assay [4]. In addition, the IC50 came to 580 nM in assay [2] and 2030 nM against Genome polyprotein.
In the same order, the values of `CC(C)N1C(=O)S/C(=C\c2ccc(C(=O)N[C@@H](CCCNC(=N)N)C(=O)N[C@@H](CCCCN)C(=O)N[C@H](C(N)=O)c3ccccc3)cc2)C1=O` are 99.1%, 94.4%, 8.5%, 470 nM and 3590 nM.
In the same order, the values of `CC(C)(C)CCN1C(=O)S/C(=C\c2ccc(C(=O)N[C@@H](CCCNC(=N)N)C(=O)N[C@@H](CCCCN)C(=O)N[C@H](C(N)=O)c3ccccc3)cc2)C1=O` are 101%, 98.9%, 9.7%, 510 nM and 1910 nM.
In the same order, the values of `N=C(N)NCCC[C@H](NC(=O)c1ccc(/C=C2\SC(=O)N(CC34CC5CC(CC(C5)C3)C4)C2=O)cc1)C(=O)N[C@@H](CCCCN)C(=O)N[C@H](C(N)=O)c1ccccc1` are 102%, 107%, 6.6%, 740 nM and 1270 nM.
Regarding `CC(C)N1C(=O)S/C(=C\c2ccc(C(=O)O)cc2)C1=O`, the inhibition with dengue virus type 2 [1] was 16.3%; in assay [3], 34.8%. In addition, in the assay on dengue virus type 2 [5], the inhibition entry is “inactive”.
As for `N=C(N)NCCC[C@H](NC(=O)c1ccc(/C=C2\SC(=O)N(C3CCC3)C2=O)cc1)C(=O)N[C@@H](CCCCN)C(=O)N[C@H](C(N)=O)c1ccccc1`, the inhibition with dengue virus type 2 [1] was 100%; in assay [3], 95.3%; in assay [4], 4.7%. For the same compound, the IC50 in assay [2] was 620 nM; on Genome polyprotein, 1690 nM.
In the same order, the values of `CCC(CC)N1C(=O)S/C(=C\c2ccc(C(=O)N[C@@H](CCCNC(=N)N)C(=O)N[C@@H](CCCCN)C(=O)N[C@H](C(N)=O)c3ccccc3)cc2)C1=O` are 99.3%, 95%, 8%, 740 nM and 1120 nM.
With `O=C(O)c1ccc(/C=C2\SC(=O)N(CC3CCCCC3)C2=O)cc1`, the inhibition came to 23% in the assay with dengue virus type 2 [1] and 35% in assay [3]. In addition, the inhibition result with dengue virus type 2 [5] is “inactive”.
Regarding `C#CCCN1C(=O)S/C(=C\c2ccc(C(=O)O)cc2)C1=O`, the inhibition result in the assay with dengue virus type 2 [1] and in the assay with dengue virus type 2 [5] was “inactive” each time. Besides, in assay [3], the inhibition came to 20.8%.
For the compound `N=C(N)NCCC[C@H](NC(=O)c1ccc(/C=C2\SC(=O)N(C3CCCCCC3)C2=O)cc1)C(=O)N[C@@H](CCCCN)C(=O)N[C@H](C(N)=O)c1ccccc1`, the inhibition with dengue virus type 2 [1] was 100%; in assay [3] it was 101%; in assay [4], 11.5%. For the same compound, the results for the half-maximal inhibitory concentration (IC50) (in assay [2]; against Genome polyprotein) were 830 nM and 2110 nM, respectively.
On the same counts, the results for `CCC(C)N1C(=O)S/C(=C\c2ccc(C(=O)N[C@@H](CCCNC(=N)N)C(=O)N[C@@H](CCCCN)C(=O)N[C@H](C(N)=O)c3ccccc3)cc2)C1=O` (stereo partly specified) are 102%, 92.8%, 38.9%, 920 nM and 2500 nM.
For the compound `CCC(CC)N1C(=O)S/C(=C\c2ccc(C(=O)O)cc2)C1=O`, the figures for the inhibition (in the assay on dengue virus type 2 [1]; in assay [3]) were 11.2% and 40.7%, respectively. For the same compound, the inhibition entry in the assay with dengue virus type 2 [5] is “inactive”.
